In ChEMBL document CHEMBL5058577, “EUbOPEN Chemogenomics Library 2 (Multiplex)” (2022):

Tested on: HEK-293T
Assay: Multiplex assay against HEK293T
Assay type: toxicity, cell-based
Details: human
Method in brief: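 Per cents of healthy-nucleus cells form the tubulin, mitochondrial-mass and membrane-permeability phenotype values. Live cells were stained at seeding with Hoechst33342, BioTracker Green Microtubule Cytoskeleton Dye, MitoTracker Red and Annexin V Alexa Fluor 680. After compound addition they were imaged on a CQ1 microscope at 37°C and 5% CO2, and CellPathfinder machine-learning gating split them into Hoechst high-intensity objects or normal cells, normal cells into healthy, pyknosed or fragmented nuclei, and pyknosed cells into mitotic or apoptotic.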

[1] = 12 h, 1 µM, compound concentration 1 uM, replicate 1
[2] = 12 h, 1 µM, compound concentration 1 uM, replicate 2
[3] = 12 h, 10 µM, compound concentration 10 uM, replicate 1
[4] = 12 h, 10 µM, compound concentration 10 uM, replicate 2
[5] = 24 h, 1 µM, compound concentration 1 uM, replicate 1
[6] = 24 h, 1 µM, compound concentration 1 uM, replicate 2
[7] = 24 h, 10 µM, compound concentration 10 uM, replicate 1
[8] = 24 h, 10 µM, compound concentration 10 uM, replicate 2
[9] = 48 h, 1 µM, compound concentration 1 uM, replicate 1
[10] = 48 h, 1 µM, compound concentration 1 uM, replicate 2
[11] = 48 h, 10 µM, compound concentration 10 uM, replicate 1
[12] = 48 h, 10 µM, compound concentration 10 uM, replicate 2

For `CC(=O)NCCc1c(Cc2ccccc2)[nH]c2ccccc12` [LUZINDOLE], the “Population Apoptotic (%)” value [1] was 38%, the “Population Fragmented Nuclei (%)” value [1] was 7% and the “Population Healthy Nuclei (%)” value [1] was 79%. For the same compound, the “Population Hoechst High Intensity Objects (%)” value [1] was 11%, the “Population Membrane Permeable-Phenotype (%)” value [1] was 0% and the “Population Mitochondria Different-Phenotype (%)” value [1] was 54%. For the same compound, the “Population Mitotic Cells (%)” value [1] was 61%, the “Population Normal (%)” value [1] was 88% and the “Population Pyknosed Nuclei (%)” value [1] was 12%. The “Population Tubulin-Different-Phenotype (%)” value [1] was 39%, the “Total Cell Count” value [1] was 412 and the “Population Apoptotic (%)” value [2] was 43%. For the same compound, the “Population Fragmented Nuclei (%)” value [2] was 5%, the “Population Healthy Nuclei (%)” value [2] was 80% and the “Population Hoechst High Intensity Objects (%)” value [2] was 8%. For the same compound, the “Population Mitochondria Different-Phenotype (%)” value [2] was 68%, the “Population Mitotic Cells (%)” value [2] was 56% and the “Population Normal (%)” value [2] was 91%. The “Population Pyknosed Nuclei (%)” value [2] was 13%, the “Population Tubulin-Different-Phenotype (%)” value [2] was 27% and the “Total Cell Count” value [2] was 304. For the same compound, the “Population Apoptotic (%)” value [3] was 37%, the “Population Fragmented Nuclei (%)” value [3] was 8% and the “Population Healthy Nuclei (%)” value [3] was 77%. For the same compound, the “Population Hoechst High Intensity Objects (%)” value [3] was 10%, the “Population Membrane Permeable-Phenotype (%)” value [3] was 0% and the “Population Mitochondria Different-Phenotype (%)” value [3] was 61%. For the same compound, the “Population Mitotic Cells (%)” value [3] was 62%, the “Population Normal (%)” value [3] was 89% and the “Population Pyknosed Nuclei (%)” value [3] was 14%. For the same compound, the “Population Tubulin-Different-Phenotype (%)” value [3] was 45%, the “Total Cell Count” value [3] was 379 and the “Population Apoptotic (%)” value [4] was 53%. For the same compound, the “Population Fragmented Nuclei (%)” value [4] was 5%, the “Population Healthy Nuclei (%)” value [4] was 80% and the “Population Hoechst High Intensity Objects (%)” value [4] was 9%. For the same compound, the “Population Mitochondria Different-Phenotype (%)” value [4] was 72%, the “Population Mitotic Cells (%)” value [4] was 46% and the “Population Normal (%)” value [4] was 90%. For the same compound, the “Population Tubulin-Different-Phenotype (%)” value [4] was 35%, the “Total Cell Count” value [4] was 315 and the “Population Apoptotic (%)” value [5] was 20%. The “Population Fragmented Nuclei (%)” value [5] was 12%, the “Population Healthy Nuclei (%)” value [5] was 75% and the “Population Hoechst High Intensity Objects (%)” value [5] was 7%. The “Population Membrane Permeable-Phenotype (%)” value [5] was 0%, the “Population Mitochondria Different-Phenotype (%)” value [5] was 33% and the “Population Mitotic Cells (%)” value [5] was 80%. The “Population Normal (%)” value [5] was 92%, the “Population Pyknosed Nuclei (%)” value [5] was 11% and the “Population Tubulin-Different-Phenotype (%)” value [5] was 26%. For the same compound, the “Total Cell Count” value [5] was 546, the “Population Apoptotic (%)” value [6] was 40% and the “Population Fragmented Nuclei (%)” value [6] was 7%. The “Population Healthy Nuclei (%)” value [6] was 82%, the “Population Hoechst High Intensity Objects (%)” value [6] was 8% and the “Population Mitochondria Different-Phenotype (%)” value [6] was 45%. The “Population Mitotic Cells (%)” value [6] was 60%, the “Population Normal (%)” value [6] was 91% and the “Population Pyknosed Nuclei (%)” value [6] was 10%. For the same compound, the “Population Tubulin-Different-Phenotype (%)” value [6] was 18%, the “Total Cell Count” value [6] was 379 and the “Population Apoptotic (%)” value [7] was 40%. The “Population Fragmented Nuclei (%)” value [7] was 9%, the “Population Healthy Nuclei (%)” value [7] was 81% and the “Population Hoechst High Intensity Objects (%)” value [7] was 10%. For the same compound, the “Population Membrane Permeable-Phenotype (%)” value [7] was 1%, the “Population Mitochondria Different-Phenotype (%)” value [7] was 40% and the “Population Mitotic Cells (%)” value [7] was 60%. For the same compound, the “Population Normal (%)” value [7] was 89%, the “Population Pyknosed Nuclei (%)” value [7] was 8% and the “Population Tubulin-Different-Phenotype (%)” value [7] was 32%. The “Total Cell Count” value [7] was 502, the “Population Apoptotic (%)” value [8] was 28% and the “Population Fragmented Nuclei (%)” value [8] was 11%. The “Population Healthy Nuclei (%)” value [8] was 77%, the “Population Hoechst High Intensity Objects (%)” value [8] was 11% and the “Population Membrane Permeable-Phenotype (%)” value [8] was 0%. For the same compound, the “Population Mitochondria Different-Phenotype (%)” value [8] was 58%, the “Population Mitotic Cells (%)” value [8] was 71% and the “Population Normal (%)” value [8] was 88%. For the same compound, the “Population Pyknosed Nuclei (%)” value [8] was 11%, the “Population Tubulin-Different-Phenotype (%)” value [8] was 24% and the “Total Cell Count” value [8] was 388. The “Population Apoptotic (%)” value [9] was 24%, the “Population Fragmented Nuclei (%)” value [9] was 16% and the “Population Healthy Nuclei (%)” value [9] was 78%. For the same compound, the “Population Hoechst High Intensity Objects (%)” value [9] was 3%, the “Population Membrane Permeable-Phenotype (%)” value [9] was 1% and the “Population Mitochondria Different-Phenotype (%)” value [9] was 16%. For the same compound, the “Population Mitotic Cells (%)” value [9] was 75%, the “Population Normal (%)” value [9] was 96% and the “Population Pyknosed Nuclei (%)” value [9] was 5%. For the same compound, the “Population Tubulin-Different-Phenotype (%)” value [9] was 12%, the “Total Cell Count” value [9] was 965 and the “Population Apoptotic (%)” value [10] was 46%. The “Population Fragmented Nuclei (%)” value [10] was 12%, the “Population Healthy Nuclei (%)” value [10] was 82% and the “Population Hoechst High Intensity Objects (%)” value [10] was 6%. For the same compound, the “Population Membrane Permeable-Phenotype (%)” value [10] was 0%, the “Population Mitochondria Different-Phenotype (%)” value [10] was 23% and the “Population Mitotic Cells (%)” value [10] was 53%. For the same compound, the “Population Normal (%)” value [10] was 93%, the “Population Tubulin-Different-Phenotype (%)” value [10] was 13% and the “Total Cell Count” value [10] was 522. For the same compound, the “Population Apoptotic (%)” value [11] was 27%, the “Population Fragmented Nuclei (%)” value [11] was 13% and the “Population Healthy Nuclei (%)” value [11] was 79%. The “Population Hoechst High Intensity Objects (%)” value [11] was 9%, the “Population Membrane Permeable-Phenotype (%)” value [11] was 0% and the “Population Mitochondria Different-Phenotype (%)” value [11] was 27%. The “Population Mitotic Cells (%)” value [11] was 72%, the “Population Normal (%)” value [11] was 90% and the “Population Pyknosed Nuclei (%)” value [11] was 7%. For the same compound, the “Population Tubulin-Different-Phenotype (%)” value [11] was 17%, the “Total Cell Count” value [11] was 742 and the “Population Apoptotic (%)” value [12] was 36%. For the same compound, the “Population Fragmented Nuclei (%)” value [12] was 11%, the “Population Healthy Nuclei (%)” value [12] was 82% and the “Population Hoechst High Intensity Objects (%)” value [12] was 6%. For the same compound, the “Population Mitochondria Different-Phenotype (%)” value [12] was 32%, the “Population Mitotic Cells (%)” value [12] was 63% and the “Population Normal (%)” value [12] was 93%. For the same compound, the “Population Pyknosed Nuclei (%)” value [12] was 5%, the “Population Tubulin-Different-Phenotype (%)” value [12] was 19% and the “Total Cell Count” value [12] was 573.
